What all share (format): physicochemical
The nature of data set [1]: Evaluated for ionization constant (pKa3) by titrations performed in the presence of EtOH and at a dielectric constant of 52. Particulars: EtOH cosolvent; read-out: pKa3. A digest of the protocol:
(§1)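 pH-metric titration in mixed water/cosolvent media (MeOH or EtOH, depending on the ligand) at several cosolvent proportions, each proportion setting the dielectric constant. Electrode calibrated with pH 7.00 phosphate buffer and standardized after a blank titration by a nonlinear semiempirical fit. Readings were converted to pcH to give concentration-scale constants.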

Data set [2] can be described thus: Evaluated for ionization constant (pKa3) by titrations performed in the presence of EtOH and at a dielectric constant of 57. Particulars: EtOH cosolvent; read-out: pKa3. An outline of the steps:
as §1

The nature of data set [3]: Evaluated for ionization constant (pKa3) by titrations performed in the presence of EtOH and at a dielectric constant of 63. The settings on record: EtOH cosolvent; read-out: pKa3. A digest of the protocol:
as §1

Data set [4] in a line: Evaluated for ionization constant (pKa3) by titrations performed using the method of Yasuda and Shedlovsky. Particulars: read-out: pKa3. An outline of the steps: (§2)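 Aqueous constants were extrapolated by the Yasuda–Shedlovsky method from pH-metric titrations run at several MeOH or EtOH cosolvent levels. Electrode calibrated with pH 7.00 phosphate buffer and standardized after a blank titration. Values are expressed on the pcH (-log[H+]) concentration scale.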

The nature of data set [5]: Evaluated for ionization constant (pKa4) by titrations performed in the presence of EtOH and at a dielectric constant of 52. The settings on record: EtOH cosolvent; read-out: pKa4. A digest of the protocol:
as §1

Data set [6] can be described thus: Evaluated for ionization constant (pKa4) by titrations performed in the presence of EtOH and at a dielectric constant of 57. Particulars: EtOH cosolvent; read-out: pKa4. A digest of the protocol: as §1
Data set [7] is described as follows: Evaluated for ionization constant (pKa4) by titrations performed in the presence of EtOH and at a dielectric constant of 63. The settings on record: EtOH cosolvent; read-out: pKa4. A digest of the protocol:
as §1

The nature of data set [8]: Evaluated for ionization constant (pKa4) by titrations performed using the method of Yasuda and Shedlovsky. Particulars: read-out: pKa4. A digest of the protocol:
(§3)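 Potentiometric pH titration. The electrode is calibrated with pH 7.00 phosphate buffer. A blank titration before each set standardizes the electrode by a nonlinear semiempirical equation, and readings are converted to the concentration scale pcH = −log[H+]. Runs use varying amounts of MeOH or EtOH cosolvent, and aqueous pKa values are extrapolated by the Yasuda–Shedlovsky method. Low pKa values (pH < 2) are determined by spectrophotometric titration.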

Data set [9] can be described thus: Evaluated for ionization constant (pKa2) by titrations performed in the presence of EtOH and at a dielectric constant of 52. The settings on record: EtOH cosolvent, dielectric constant 52; read-out: pKa2. An outline of the steps: as §1
Data set [10] in a line: Evaluated for ionization constant (pKa2) by titrations performed in the presence of EtOH and at a dielectric constant of 57. The settings on record: EtOH cosolvent, dielectric constant 57; read-out: pKa2. A digest of the protocol:
as §1

Data set [11] is described as follows: Evaluated for ionization constant (pKa2) by titrations performed using method of Yasuda and Shedlovsky. The settings on record: read-out: pKa2. A digest of the protocol: as §2
Data set [12] in a line: Partition coefficient (logP) (chloroform). An outline of the steps:
(§4)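 Free-ligand partition coefficients are measured by the pH-metric technique. This uses two linked titrations: a normal aqueous titration, then a two-phase titration in the presence of the partition solvent.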

Data set [13] can be described thus: Partition coefficient (logP) (cyclohexane). An outline of the steps:
as §4

Data set [14] in a line: Partition coefficient (logP). Particulars: octanol/water. A digest of the protocol:
as §4

Data set [15] can be described thus: Evaluated for ionization constant (pKa1) by titrations performed using method of Yasuda and Shedlovsky. Particulars: read-out: pKa1. A digest of the protocol:
as §2

Data set [16] in a line: Evaluated for ionization constant (pKa5) by titrations performed in the presence of MeOH at a dielectric constant of 49. Particulars: MeOH cosolvent; read-out: pKa5. A digest of the protocol:
as §3

A short description of data set [17]: Evaluated for ionization constant (pKa5) by titrations performed in the presence of MeOH at a dielectric constant of 56. The settings on record: MeOH cosolvent; read-out: pKa5. A digest of the protocol:
as §3

A short description of data set [18]: Evaluated for ionization constant (pKa5) by titrations performed in the presence of MeOH at a dielectric constant of 62. The settings on record: MeOH cosolvent; read-out: pKa5. A digest of the protocol:
as §3

A short description of data set [19]: Evaluated for ionization constant (pKa3) by titrations performed in the absence of a cosolvent and at a dielectric constant of 78. The settings on record: no cosolvent; read-out: pKa3.
Data set [20] is described as follows: Evaluated for ionization constant (pKa6) by titrations performed using the method of Yasuda and Shedlovsky. Particulars: read-out: pKa6. A digest of the protocol:
as §3

Data set [21] in a line: Evaluated for ionization constant (pKa3) by titrations performed in the presence of MeOH at a dielectric constant of 49. The settings on record: MeOH cosolvent; read-out: pKa3. A digest of the protocol:
as §1

The nature of data set [22]: Evaluated for ionization constant (pKa3) by titrations performed in the presence of MeOH at a dielectric constant of 56. Particulars: MeOH cosolvent; read-out: pKa3. A digest of the protocol:
as §1

Data set [23] is described as follows: Evaluated for ionization constant (pKa3) by titrations performed in the presence of MeOH at a dielectric constant of 62. Particulars: MeOH cosolvent; read-out: pKa3. A digest of the protocol:
as §1

The nature of data set [24]: Evaluated for ionization constant (pKa4) by titrations performed in the absence of a cosolvent and at a dielectric constant of 78. Particulars: no cosolvent; read-out: pKa4.
The nature of data set [25]: Evaluated for ionization constant (pKa4) by titrations performed in the presence of MeOH at a dielectric constant of 49. The settings on record: MeOH cosolvent; read-out: pKa4. A digest of the protocol:
as §1

Data set [26] in a line: Evaluated for ionization constant (pKa4) by titrations performed in the presence of MeOH at a dielectric constant of 62. Particulars: MeOH cosolvent; read-out: pKa4. A digest of the protocol: as §1
A short description of data set [27]: Evaluated for ionization constant (pKa5) by titrations performed using the method of Yasuda and Shedlovsky. The settings on record: read-out: pKa5. An outline of the steps:
as §3

Data set [28] is described as follows: Evaluated for ionization constant (pKa6) by titrations performed in the presence of MeOH at a dielectric constant of 56. Particulars: MeOH cosolvent, dielectric constant 56; read-out: pKa6. An outline of the steps:
as §3

Data set [29] is described as follows: Evaluated for ionization constant (pKa6) by titrations performed in the presence of MeOH at a dielectric constant of 62. The settings on record: MeOH cosolvent, dielectric constant 62; read-out: pKa6. A digest of the protocol:
as §3

Data set [30] is described as follows: Evaluated for ionization constant-1 (pKa1) by titrations performed in absence of a cosolvent at a dielectric constant of 78. The settings on record: no cosolvent, dielectric constant 78; read-out: pKa1. An outline of the steps:
as §3

A short description of data set [31]: Evaluated for ionization constant (pKa2) by titrations performed in the presence of MeOH at a dielectric constant of 56. The settings on record: MeOH cosolvent, dielectric constant 56; read-out: pKa2. A digest of the protocol: as §1
Data set [32] is described as follows: Evaluated for ionization constant (pKa2) by titrations performed in the absence of cosolvent and at a dielectric constant of 78. The settings on record: no cosolvent, dielectric constant 78; read-out: pKa2.
A short description of data set [33]: Evaluated for ionization constant (pKa4) by titrations performed in the presence of MeOH at a dielectric constant of 56. The settings on record: MeOH cosolvent, dielectric constant 56; read-out: pKa4. A digest of the protocol:
as §1

Data set [34] can be described thus: Evaluated for ionization constant (pKa6) by titrations performed in the presence of MeOH at a dielectric constant of 49. The settings on record: MeOH cosolvent, dielectric constant 49; read-out: pKa6. An outline of the steps: as §3

From ChEMBL document CHEMBL1133005, “Improving the oral bioavailability of the iron chelator HBED by breaking the symmetry of the intramolecular H-bond network” (J Med Chem, 2000) come the findings set out here.

Structures are written as SMILES.

Regarding `CCOC(=O)CN(CCN(CC(=O)OCC)Cc1ccccc1O)Cc1ccccc1O`, the pKa came to 5.09 in [1]; 5.25 in [2]; 5.45 in data set [3]; 5.7 in data set [4]; 1.05 in data set [5]; 1.21 in data set [6]. In addition, the pKa in data set [7] was 1.42; in data set [8], 1.8; in data set [9], 11.8; in [10], 11.6; in [11], 10.9; in [15], 12.2. The values for the logP in data set [12], in data set [13] and in [14] were 3.35, 3.22 and 3.35, respectively.

Take `O=C(O)CN(CCN(CC(=O)O)Cc1ccccc1O)Cc1ccccc1O`: the pKa in [16] turned out to be 2.72; in data set [17], 2.34; in data set [18], 2.25; in data set [19], 8.34; in data set [20] it was 0.92; in data set [21], 8.37. Also, the pKa in [22] was 8.36; in [23], 8.36; in [4], 8.36; in [24] it was 4.61; in data set [25] it was 4.71; in [26] it was 4.58. In addition, the pKa in data set [8] came out at 4.58; in data set [27] it was 1.62; in data set [28], 1.11; in data set [29], 1.05; in [30], 12.9; in data set [31], 12.5. The pKa stood at 11.1 in data set [32], 4.57 in data set [33] and 1.18 in data set [34]. Further, the figures for the logP in data set [12], in data set [13] and in data set [14] were less than -2, less than -2 and 0.16, respectively.
